In brackets after ≈: the same amount, converted by molar mass.
How the values were obtained:
[1] = test system: Rattus norvegicus; assay: Cmax in Wistar rat after administration as its prodrug at 1 mg/kg, po; type: ADME, organism-based; design: dose 1 mg/kg, route oral; details: in vivo
[2] = Solubility in PBS at pH 7.2, 37 degC after 24 hrs; type: physicochemical
[3] = Metabolic stability in rat liver microsomes at 5 uM after 30 min […]; type: ADME, Microsome; details: in the assay text read “37 degC” for “30 degC”, read-out: Stability
[4] = test system: Rattus norvegicus; assay: Inhibition of adjuvant-induced arthritis in Wistar rat at 0.1 mg/kg, po; type: functional
Procedure, shortened: (§1)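 Adjuvant-induced arthritis in male Wistar rats run as a therapeutic protocol. Compounds were given orally once daily for 7 days, starting on day 14 after arthritis induction. Paw edema was measured 24 h after the last dose. Results are reported as ED50 from four doses (six to eight animals per group) or as % inhibition at the stated dose.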

[5] = test system: Rattus norvegicus; assay: Tmax in Wistar rat after administration as its prodrug at 1 mg/kg, po; type: ADME, organism-based; design: dose 1 mg/kg, route oral; details: in vivo
[6] = AUC in Wistar rat at 1 mg/kg, po; type: ADME, organism-based; design: dose 1 mg/kg, route oral; details: plasma
[7] = Cmax in Wistar rat at 1 mg/kg, po; type: ADME, organism-based; design: dose 1 mg/kg, route oral; details: in vivo
[8] = Metabolic stability in human liver microsomes at 5 uM after 30 min […]; type: ADME, Microsome; details: in the assay text read “37 degC” for “30 degC”, read-out: Stability
[9] = test system: Rattus norvegicus; assay: Ratio AUC for prodrug to the parent compound in Wistar rat at 1 mg/kg, po; type: ADME, organism-based; design: dose 1 mg/kg, route oral; details: in vivo
[10] = Solubility in simulated gastric fluid at pH 1.8, 37 degC after 24 hrs; type: physicochemical
[11] = organism: Rattus norvegicus; assay: Inhibition of yeast-induced pyresis in Wistar rat; type: functional
Procedure, shortened: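 Yeast-induced pyresis in rats, an acute therapeutic protocol with a single oral dose. Temperature was measured at 1 h intervals from 1 to 5 h after dosing. ED50 was derived from four doses with six to eight animals per group.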

[12] = test system: Rattus norvegicus; assay: AUC in Wistar rat after administration as its prodrug at 1 mg/kg, po; type: ADME, organism-based, Plasma; design: dose 1 mg/kg, route oral; details: in vivo
[13] = Tmax in Wistar rat at 1 mg/kg, po; type: ADME, organism-based; design: dose 1 mg/kg, route oral; details: in vivo
[14] = test system: Rattus norvegicus; assay: Activity against adjuvant-induced arthritis in po dosed Wistar rat; type: functional, organism-based; procedure, shortened: as §1
[15] = molecular target: T1, Prostaglandin G/H synthase 2 (Homo sapiens, UniProt P35354); assay: Inhibition of COX2 in human whole blood; type: tissue-based
T1 sequence (P35354 whole entry): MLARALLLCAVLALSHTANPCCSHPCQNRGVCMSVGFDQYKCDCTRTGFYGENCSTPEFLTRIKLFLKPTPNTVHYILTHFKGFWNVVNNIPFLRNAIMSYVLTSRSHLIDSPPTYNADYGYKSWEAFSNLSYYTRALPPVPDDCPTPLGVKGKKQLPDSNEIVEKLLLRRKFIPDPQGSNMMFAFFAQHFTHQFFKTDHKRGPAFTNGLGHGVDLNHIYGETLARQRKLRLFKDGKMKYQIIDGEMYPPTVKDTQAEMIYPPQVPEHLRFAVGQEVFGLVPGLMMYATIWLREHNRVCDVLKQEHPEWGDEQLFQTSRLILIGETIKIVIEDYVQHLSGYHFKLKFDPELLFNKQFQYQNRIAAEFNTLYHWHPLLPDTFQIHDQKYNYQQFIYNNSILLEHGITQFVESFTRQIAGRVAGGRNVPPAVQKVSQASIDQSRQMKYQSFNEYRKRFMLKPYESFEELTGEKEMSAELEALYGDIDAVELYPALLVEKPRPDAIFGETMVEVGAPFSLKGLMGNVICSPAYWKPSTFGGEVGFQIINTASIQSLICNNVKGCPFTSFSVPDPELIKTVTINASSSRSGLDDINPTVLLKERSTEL

[16] = test system: Rattus norvegicus; assay: Inhibition of adjuvant-induced arthritis in Wistar rat at 0.01 mg/kg, po; type: functional; procedure, shortened: as §1

Row | Compound | solubility at 24 h [2] | remaining at 0.5 h, 5 µM [3] | remaining at 0.5 h, 5 µM [8] | solubility at 24 h [10] | ED50 [11] | IC50 [15] | other results
1 | Cc1cc(=O)c(Oc2ccc(F)cc2F)c(-c2ccc(S(C)(=O)=O)cc2)o1 | 7 µg/mL (≈ 17.8 µM) | 26% | 2% | 9 µg/mL (≈ 22.9 µM) | 0.7 mg/kg |  | Cmax [1]: 2959 ng/mL; inhibition in vivo at 0.1 mg/kg [4]: 68%; Tmax [5]: 2.3 h; AUC [6]: 9220 ng·h/mL; Cmax [7]: 1510 ng/mL; Ratio AUC [9]: 14; AUC [12]: 18646 ng·h/mL; Tmax [13]: 1 h
2 | Cc1ccc(-c2ncc(Cl)cc2-c2ccc(S(C)(=O)=O)cc2)cn1 [ETORICOXIB] |  |  |  |  | 1 mg/kg |  | EC50 [14]: 0.44 mg/kg
3 | Cc1cc(=O)c(Oc2ccc(F)cc2F)c(-c2ccc([S@@+](C)[O-])cc2)o1 |  | 55% | 20% |  |  | 2100 nM | 
4 | CS(=O)(=O)c1ccc(C2=C(c3ccccc3)C(=O)OC2)cc1 [ROFECOXIB] |  |  |  |  | 0.9 mg/kg |  | EC50 [14]: 0.3 mg/kg
5 | Cc1cc(=O)c(Oc2ccc(Br)cc2F)c(-c2ccc([S@+](C)[O-])cc2)o1 |  | 80% | 42% |  |  | 200 nM | 
6 | Cc1cc(=O)c(Oc2ccc(Cl)cc2F)c(-c2ccc(S(C)(=O)=O)cc2)o1 | 5 µg/mL (≈ 12.2 µM) | 27% | 6% | 18 µg/mL (≈ 44 µM) | 0.8 mg/kg |  | inhibition in vivo at 0.1 mg/kg [4]: 63%
7 | Cc1cc(=O)c(Oc2ccc(Cl)cc2F)c(-c2ccc([S@+](C)[O-])cc2)o1 |  | 67% | 41% |  |  |  | 
8 | Cc1cc(=O)c(Oc2ccc(Cl)cc2F)c(-c2ccc([S@@+](C)[O-])cc2)o1 |  | 87% | 48% |  |  |  | 
9 | Cc1cc(=O)c(Oc2ccc(Br)cc2F)c(-c2ccc([S@@+](C)[O-])cc2)o1 |  | 93% | 62% |  |  | 1580 nM | 
10 | Cc1cc(=O)c(Oc2ccc(Br)cc2F)c(-c2ccc([S+](C)[O-])cc2)o1 (configuration not stated) | 15 µg/mL (≈ 34.3 µM) | 77% | 64% | 31 µg/mL (≈ 70.9 µM) | 2.8 mg/kg |  | AUC [6]: 43 ng·h/mL; Cmax [7]: 37 ng/mL; inhibition in vivo at 0.01 mg/kg [16]: 58%; Tmax [13]: 0.3 h
11 | Cc1cc(=O)c(Oc2ccc(F)cc2F)c(-c2ccc([S+](C)[O-])cc2)o1 (configuration not stated) | 150 µg/mL (≈ 399 µM) | 54% | 24% | 527 µg/mL (≈ 1400 µM) | 1.3 mg/kg | 920 nM | inhibition in vivo at 0.1 mg/kg [4]: 59%; AUC [6]: 1310 ng·h/mL; Cmax [7]: 1310 ng/mL; Tmax [13]: 0.3 h
12 | Cc1cc(=O)c(Oc2ccc(F)cc2F)c(-c2ccc([S@+](C)[O-])cc2)o1 |  | 38% | 17% |  |  | 270 nM | 
13 | Cc1cc(=O)c(Oc2ccc(Cl)cc2F)c(-c2ccc([S+](C)[O-])cc2)o1 (configuration not stated) | 37 µg/mL (≈ 94.2 µM) | 86% | 57% | 70 µg/mL (≈ 178 µM) | 2.3 mg/kg |  | inhibition in vivo at 0.1 mg/kg [4]: 56%
14 | Cc1cc(=O)c(Oc2ccc(Br)cc2F)c(-c2ccc(S(C)(=O)=O)cc2)o1 | 1 µg/mL (≈ 2.21 µM) | 34% | 12% | 4 µg/mL (≈ 8.82 µM) | 3.2 mg/kg |  | Cmax [1]: 243 ng/mL; Tmax [5]: 1.5 h; AUC [6]: 1270 ng·h/mL; Cmax [7]: 177 ng/mL; Ratio AUC [9]: 28; inhibition in vivo at 0.01 mg/kg [16]: 60%; AUC [12]: 1125 ng·h/mL; Tmax [13]: 2.2 h
